Legend:
[1] = system: RPMI 8402; assay: Cytotoxicity against human lymphoblast cell line RPMI 8402; type: functional, cell-based
In short: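 RPMI 8402 human lymphoblasts grown in suspension at 37 °C, 5% CO2, in RPMI with 10% heat-inactivated FBS, 2 mM L-glutamine, penicillin and streptomycin. Seeded at 2000 cells/well and exposed to drug continuously for 4 days. Viability read by MTT tetrazolium microtiter assay, giving IC50. Highest dose tested 25 µM.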

[2] = system: DNA topoisomerase 1 (Bos taurus); assay: Effective concentration against Topoisomerase-I (purified from calf thymus gland) mediated DNA cleavage relative to Hoechst 33342

| Compound | REC [2] | IC50 [1] [nM] |
| --- | --- | --- |
| Cc1cccc(-c2nc3cc(-c4nc5cc(C#N)ccc5[nH]4)ccc3[nH]2)c1 | 100 | 860 |
| N#Cc1ccc2[nH]c(-c3ccc4[nH]c(-c5ccccc5)nc4c3)nc2c1 | > 100 | > 25000 |
| Cc1ccc(-c2nc3cc(-c4nc5cc(C#N)ccc5[nH]4)ccc3[nH]2)cc1 | 1 | 570 |
| Cc1cccc(-c2nc3cc(-c4nc5cc(N6CCN(C)CC6)ccc5[nH]4)ccc3[nH]2)c1 | 1 | 360 |
| Cc1ccccc1-c1nc2cc(-c3nc4cc(N5CCN(C)CC5)ccc4[nH]3)ccc2[nH]1 | 10 | 590 |
| CN1CCN(c2ccc3[nH]c(-c4ccc5[nH]c(-c6ccccc6)nc5c4)nc3c2)CC1 | 1 | 490 |
| Cc1ccc(-c2nc3cc(-c4nc5cc(N6CCN(C)CC6)ccc5[nH]4)ccc3[nH]2)cc1 | 1 | 830 |
| CN1CCN(c2ccc3[nH]c(-c4ccc5[nH]c(-c6ccc7ccccc7c6)nc5c4)nc3c2)CC1 | 10 | 110 |

Continued, in another order:

| REC [2] | Compound | IC50 [1] [nM] |
| --- | --- | --- |
| > 100 | Cc1ccccc1-c1nc2cc(-c3nc4cc(C#N)ccc4[nH]3)ccc2[nH]1 | 1200 |
| 10 | Cc1ccc(-c2nc3cc(-c4nc5cc(C(N)=O)ccc5[nH]4)ccc3[nH]2)cc1 | > 25000 |
| 10 | N#Cc1ccc2[nH]c(-c3ccc4[nH]c(-c5ccc6ccccc6c5)nc4c3)nc2c1 | 130 |
| 100 | NC(=O)c1ccc2[nH]c(-c3ccc4[nH]c(-c5ccc6ccccc6c5)nc4c3)nc2c1 | 740 |
| 100 | Cc1ccccc1-c1nc2cc(-c3nc4cc(C(N)=O)ccc4[nH]3)ccc2[nH]1 | 8200 |
| 10 | NC(=O)c1ccc2[nH]c(-c3ccc4[nH]c(-c5ccccc5)nc4c3)nc2c1 | > 25000 |
| 20 | CN1CCN(c2ccc3[nH]c(-c4ccc5[nH]c(-c6cccc7ccccc67)nc5c4)nc3c2)CC1 | 330 |
| 10 | N#Cc1ccc2[nH]c(-c3ccc4[nH]c(-c5cccc6ccccc56)nc4c3)nc2c1 | 650 |
| 100 | Cc1cccc(-c2nc3cc(-c4nc5cc(C(N)=O)ccc5[nH]4)ccc3[nH]2)c1 | 8200 |
| 20 | NC(=O)c1ccc2[nH]c(-c3ccc4[nH]c(-c5cccc6ccccc56)nc4c3)nc2c1 | 3700 |
